Screening results as filed in PubChem BioAssay.
In the library only some 2.3% were active in any assay of this set; here they are far more common.
EBNA-1 inhibitor = EBNA-1 DNA-binding inhibitors, primary screen, biochemical, fluorescence polarization; inhibition, % at 14.8 µM; 0.34% of 300,000 active; AID 1950, 2009; in the data active means inhibition above about 28%
core dimer inh = inhibitors of HCV core protein dimerization, primary screen, biochemical, TR-FRET, high-throughput. AID 1899, 2009. TR-FRET GST/Flag-core106 dimerization, 1536-well. 0.33% of 300,000 active. inhibition, % at 5 µM;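 active means inhibition above the mean of all tested compounds plus 3 SD, set per screening campaign, cut at about 45% in these data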
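Assay system: GST-tagged and Flag-tagged HCV core protein residues 1-106 / Times: compound-protein-antibody incubation 4 h at 22.5 °C / Signal: time-resolved FRET, ex 340 nm, em 617 and 671 nm / Evaluation: % inhibition based on acceptor/donor emission ratio / Benchmarks: wells lacking GST-core106 and wells with excess unlabelled core106 / Repeats: singlicate, one well per compound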
NS3 helicase inh = inhibitors of HCV NS3 helicase, primary screen, biochemical, Cy5 molecular beacon fluorescence; NS3 helicase DNA unwinding; inhibition, % at 10.9 µM; 0.56% of 290,000 active;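 active means inhibition above the mean of all tested compounds plus 3 SD, set per campaign, cut at about 35% in these data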
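System: Hepatitis C virus NS3 helicase domain fragment enzyme | Reagent: Annealed dual-labelled DNA beacon duplex, ATP-started | Compound dosing: 10.9 µM single point, 0.8% DMSO | Incubation: 1 h reaction at 25 °C, ATP-initiated | Technique: Cy5 fluorescence | Evaluation: Percent inhibition from t60/t0 fluorescence ratio | Benchmarks: Low DMSO, high thioflavine S at 110 µM | Replication: Singlicate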
EBV gp42 inh = Epstein-Barr virus gp42 inhibitors, primary screen, biochemical, uHTS, fluorescence polarization | inhibition, % (tested at 21.74 µM) | Fluorescence polarization binding assay, mP read-out | Glycoprotein 42 (Epstein-Barr virus (strain AG876)), Q1HVG2 | 0.42% of 220,000 active; in the data active means inhibition above about 50%
Target sequence (Q1HVG2 whole entry, looked up): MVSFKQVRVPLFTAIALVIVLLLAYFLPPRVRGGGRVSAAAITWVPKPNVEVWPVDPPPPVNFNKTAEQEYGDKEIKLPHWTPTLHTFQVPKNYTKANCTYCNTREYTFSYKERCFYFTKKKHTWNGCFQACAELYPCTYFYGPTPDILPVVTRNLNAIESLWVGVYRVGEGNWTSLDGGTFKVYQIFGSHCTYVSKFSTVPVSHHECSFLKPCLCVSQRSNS
GPR7 antagonist = GPR7 receptor antagonists, primary screen, cell-based, fluorescence, single concentration | GPR7-expressing cells, fluorescence antagonist assay | 1.1% of 290,000 active | inhibition, % at 4.4 µM | Neuropeptides B/W receptor type 1 (Homo sapiens), P48145; in the data active means inhibition above about 16%, passing the limit was not always enough;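 further: cells stimulated with the agonist NPW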
ZTA counter = blocks Epstein-Barr virus ZTA, an EBNA-1 counter-screen; P03206; ZTA-DNA binding, fluorescence polarization; inhibition, % at 11 µM; 0.15% of 320,000 active; in the data active means inhibition above about 33%
Target sequence (P03206 whole entry, looked up): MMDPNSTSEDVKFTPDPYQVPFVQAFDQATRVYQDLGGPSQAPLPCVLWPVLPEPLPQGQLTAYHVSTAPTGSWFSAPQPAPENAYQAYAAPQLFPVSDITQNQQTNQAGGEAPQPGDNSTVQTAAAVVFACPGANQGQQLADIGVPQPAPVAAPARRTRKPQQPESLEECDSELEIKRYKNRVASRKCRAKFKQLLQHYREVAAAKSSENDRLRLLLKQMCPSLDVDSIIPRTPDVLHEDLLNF
Zta DNA confirm = EBV Zta binding to ZRE DNA, inhibitors, confirmation, biochemical, fluorescence polarization, triplicate | 30% of 320 active | inhibition, % at 11.1 µM | shares compounds with ZTA counter;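 active means mean inhibition across triplicate runs above the hit threshold derived for the original primary screen, cut at about 33% in these data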
EBNA-1 counter = EBNA-1 DNA-binding inhibition, counter-screen for ZTA inhibitor project, biochemical, fluorescence polarization; shares compounds with ZTA counter; inhibition, % at 14.8 µM; 320 tested, under 10 active; call rule not given here
Large screens that a line does not name were inactive (follow-up assays come after a bar, where shown); ! = repeats disagree.

COC(=O)c1cccc(NC(=O)CCc2c(C)noc2C)c1	none (no result: EBNA-1 inhibitor, core dimer inh, NS3 helicase inh, EBV gp42 inh, GPR7 antagonist)
CC(=O)c1ccc(OCCCC(=O)N(CCC2=CCCCC2)c2c(N)n(Cc3ccccc3)c(=O)[nH]c2=O)cc1	none (no result: NS3 helicase inh, EBV gp42 inh, GPR7 antagonist)
O=C(O)CCn1cc(/C=C/C(=O)c2ccc(Cl)cc2)c(-c2ccc(Br)cc2)n1	ZTA counter 45.2 | Zta DNA confirm inactive | EBNA-1 counter inactive
CCCCn1c(N)c(N(CCOC)C(=O)CCCc2nc3ccccc3c(=O)[nH]2)c(=O)[nH]c1=O	ZTA counter 136.5 (no result: NS3 helicase inh, EBV gp42 inh, GPR7 antagonist) | Zta DNA confirm inactive | EBNA-1 counter inactive
Cc1ccc(OCCCn2ccnc2)c(Br)c1	none (no result: EBV gp42 inh)
NC(=O)c1ccc(NC(=O)CSc2nnc(-c3ccc4c(c3)OCO4)o2)cc1	ZTA counter 34.5 (no result: EBNA-1 inhibitor, core dimer inh, NS3 helicase inh, EBV gp42 inh, GPR7 antagonist) | Zta DNA confirm inactive | EBNA-1 counter inactive
CCc1ccc(S(=O)(=O)/N=C2\C=C(Nc3ccc(C(=O)O)cc3)C(=O)c3ccccc32)cc1	ZTA counter 53.2 (no result: EBV gp42 inh) | Zta DNA confirm 51.8 | EBNA-1 counter inactive
O=C1Nc2ccc(Br)cc2/C1=C/c1ccc(C(=O)O)cc1	ZTA counter 34.3 (no result: EBV gp42 inh) | Zta DNA confirm 46.3 | EBNA-1 counter inactive
COc1ccc(C2C(C(=O)c3ccc(C)o3)=C(O)C(=O)N2Cc2ccco2)cc1OC (centres undefined)	none (no result: EBV gp42 inh)
COc1ccc(NC(=O)Cn2c(=O)n(-c3ccccc3)c(=O)c3sccc32)c(OC)c1	none
CC(C)(C)n1nnnc1C(c1cccc(C#N)c1)N1CCCc2ccccc21 (centres undefined)	ZTA counter 44.1 | Zta DNA confirm inactive | EBNA-1 counter inactive
CCOC(=O)c1ccc(NC(=O)CSc2nnc(NC(=O)c3ccc(S(=O)(=O)N4CCOCC4)cc3)s2)cc1	none
Nc1nnnn1/N=C/c1ccc(F)cc1	ZTA counter 51.9 (no result: EBV gp42 inh) | Zta DNA confirm inactive | EBNA-1 counter inactive
Cc1ccc(-c2noc(CSc3nnc(-c4ccncc4)n3-c3ccc(C)cc3)n2)cc1	none
Cc1ccc(C)c(N(CC(=O)NC(C)(C)C)C(=O)CCC(=O)Nc2nccs2)c1	none (no result: EBV gp42 inh)
CC1=N/C(=C\c2ccccc2Cl)C(=O)O1	none (no result: NS3 helicase inh, EBV gp42 inh, GPR7 antagonist)
Cn1cccc1CC(=O)NNC(=O)Nc1ccc(F)cc1	none
C#CCOCCOCCOCCNc1nc(N2CCN(C(=O)CCCCCCCCCCNC(=O)[C@H](CO)n3cc(CCCSC)nn3)CC2)nc(N2CCN(C(=O)CCCCCCCCCCNC(=O)[C@H](CCCN=C(N)N)n3cc(C[C@@H](C)CC)nn3)CC2)n1	ZTA counter 95.9 (no result: NS3 helicase inh, EBV gp42 inh, GPR7 antagonist) | Zta DNA confirm 68.8 | EBNA-1 counter inactive
Cc1cc(=O)oc(C)c1C(=O)OCC(=O)c1ccc(Cl)cc1	ZTA counter 35.9 | Zta DNA confirm inactive | EBNA-1 counter inactive
COc1ccc(S(=O)(=O)Nc2cccc(C)n2)c2ccccc12	ZTA counter 33.5 | Zta DNA confirm inactive | EBNA-1 counter inactive
O=C1CC(=O)N(Cc2ccco2)C(=S)N1	ZTA counter 54.8 | Zta DNA confirm inactive | EBNA-1 counter inactive
